Measured values as given in PMC3557458 (Journal of molecular biology, 2012).
“Also recorded” adds a separate entry of the source.

Columns and labels:
Bim and Bad BH3 peptides = type: binding, human; conditions: FP competition, Bim-22 and Bad-22, Ki relative to Bcl-xL
Procedure, shortened: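 His6-tagged Bcl-xL variants (E. coli RP3098, Ni-NTA under native conditions) at 50 nM with 15 nM fluorescein-labelled peptide, which varied by variant, competed against serially diluted unlabelled peptide. Equilibrated ≥3 hr at ~25 °C; anisotropy read in duplicate. Ki values were fitted using direct-binding Kd values, then normalized to averaged parent-protein Ki.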

RX1, recombinant (human) = RX1, recombinant (human) (UniProt Q07817); assay: fluorescence polarisation
[1] = biological target: recombinant native Bcl-xL (human) (UniProt Q07817); assay: fluorescence polarisation
[2] = biological target: recombinant native Bcl-xL (human, UniProt Q07817-1 1-209); assay: fluorescence polarisation
[3] = tested on: fluoresceinated Bim vs. Bad BH3; assay: Fluorescence polarization direct binding of fluoresceinated Bim vs. Bad BH3; design: species or system human; conditions: labeled peptide 5 nM, at least 1 hr, ~25 °C
RX1 = RX1 (Homo sapiens, UniProt Q07817, A142G/F105L/F146A/L130I/Q111G/Q125V/S122I/V126A/Y101H); type: binding; conditions: from Ki values of RX1 and Bcl-xL for Bim-22 and Bad-22

Sequence of recombinant native Bcl-xL (Q07817 1-209): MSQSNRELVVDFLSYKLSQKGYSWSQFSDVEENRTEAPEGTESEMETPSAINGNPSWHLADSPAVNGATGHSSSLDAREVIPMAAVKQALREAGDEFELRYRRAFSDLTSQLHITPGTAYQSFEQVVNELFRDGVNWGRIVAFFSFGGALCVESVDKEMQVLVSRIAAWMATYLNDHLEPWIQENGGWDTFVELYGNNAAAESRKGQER

Molecule: A104M: Bcl-xL point mutant A104M (not in RX1)
- Bad vs. Bim binding preference of point mutation in the context of Bcl-xL (Bim and Bad BH3 peptides): confirmed to be specific

Molecule: A142G: Bcl-xL point mutant A142G
- Bad vs. Bim binding preference of point mutation in the context of Bcl-xL (Bim and Bad BH3 peptides): preferred binding Bad over Bim

Molecule: Bad-22, Bad BH3 peptide of 22 residues
- Ki (RX1, recombinant (human)): 33 nM
- Ki [1]: 2 nM

Molecule: Bim-22, Bim BH3 peptide of 22 residues
- Ki (RX1, recombinant (human)): > 50000 nM
- Ki [1]: 3 nM

Molecule: F105L: Bcl-xL point mutant F105L
- Bad vs. Bim binding preference of point mutation in the context of Bcl-xL (Bim and Bad BH3 peptides): favored Bim binding over Bad

Molecule: F146A: Bcl-xL point mutant F146A
- Bad vs. Bim binding preference of point mutation in the context of Bcl-xL (Bim and Bad BH3 peptides): did not confer specificity

Molecule: L130I: Bcl-xL point mutant L130I
- Bad vs. Bim binding preference of point mutation in the context of Bcl-xL (Bim and Bad BH3 peptides): shown not to be

Molecule: S122I: Bcl-xL point mutant, Ser 122 to Ile
- Bad vs. Bim binding preference of point mutation in the context of Bcl-xL (Bim and Bad BH3 peptides): preferred binding Bad over Bim; also recorded: confirmed to be specific

Molecule: V126A: Bcl-xL point mutant V126A
- Bad vs. Bim binding preference of point mutation in the context of Bcl-xL (Bim and Bad BH3 peptides): preferred binding Bad over Bim

Molecule: LWAAQRYGRELRRMSDEFVDSFKKGLPR (peptide, UniProt Q92934 104-131, looked up) [Bad-28, recombinant Bad BH3 28-mer peptide]
- Ki [2]: < 0.1 nM

Molecule: EQWAREIGAQLRRMADDLNAQYERRRQE [PUMA BH3 peptide]
- Ki [2]: < 0.1 nM

B1: RX1: Re-designed Bcl-xL variant: Y101H, F105L, Q111G, S122I, Q125V, V126A, L130I, A142G, F146A (protein)
chain: MSQSNRELVVDFLSYKLSQKGYSWSQFSDVEENRTEAPEGTESEMETPSAINGNPSWHLADSPAVNGATGHSSSLDAREVIPMAAVKQALREAGDEFELRHRRALSDLTSGLHITPGTAYQIFEVAVNEIFRDGVNWGRIVGFFSAGGALCVESVDKEMQVLVSRIAAWMATYLNDHLEPWIQENGGWDTFVELYGNNAAAESRKGQER
modifications: left off: His6, end not stated, state not stated
- preference for binding Bad over Bim, direct binding [3]: strong preference
- specificity increase for Bad BH3 over Bim BH3 relative to native Bcl-xL (RX1): ≥ 1,000 fold
